Screening data from PubChem.
Pemphigus Ab inh – inhibitors of pemphigus antibody binding to DSG3, primary screen, biochemical, bead-based, flow cytometry, scFv-GFP; 310,000 tested, 0.48% active; DSG3-coupled beads, scFv-anti-DSG3-GFP binding; active compounds read low; AID 588358, 2011; binding (percent of control), % at 10 µM;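 active = binding more than 3 SD below its plate's average and above zero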;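 also: hits lower antibody fragment binding to DSG3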
TRPC4 inh – inhibitors of mouse TRPC4 channel, primary screen, Fluo4 calcium, HEK293 TRPC4beta/mu-opioid cells. Short transient receptor potential channel 4 (Mus musculus), Q9QUQ5. DAMGO-evoked Fluo4 calcium flux; active compounds read low. B-score at 10 µM. 300,000 tested, 0.39% active. AID 2247, 2010;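 active = B-score over 3 SD under the library average, no early fluorescence shift, positive overall ratio signal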
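Assay system – HEK293 line stably carrying TRPC4beta and mu-opioid receptor · Doses – single dose · Detection – Fluo4 calcium-dye fluorescence, kinetic read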
TRPC4 agonist – activators of mouse TRPC4 channel, primary screen, Fluo4 calcium, HEK293 TRPC4beta/mu-opioid cells. Short transient receptor potential channel 4 (Mus musculus), Q9QUQ5. B-score at 10 µM. Fluo4 calcium fluorescence; active compounds read high. 310,000 tested, 0.49% active. AID 2237, 2010;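 active = B-score above 5 SD of library B-scores, and initial fluorescence ratio not above library mean plus 5 SD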;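 also: positive B-score marks a calcium rise read as TRPC4 activation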
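Assay system: HEK293 cells stably co-expressing mouse TRPC4beta and mu-opioid receptor / Timing: Fluo4 dye loading 45 min at room temperature, 110 s recording / Signal: Fluo4 calcium-sensitive dye fluorescence, kinetic, 1 Hz baseline / Read-out: integrated baseline-normalised fluorescence ratio, converted to per-well B score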
TRPC6 activator – mouse TRPC6 channel activators, primary screen, cell-based, HEK293, membrane potential dye. HEK293-TRPC6 membrane potential dye fluorescence; active compounds read high. AID 2550, 2010. B-score at 10 µM. Short transient receptor potential channel 6 (Mus musculus), Q61143. 310,000 tested, 0.13% active;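 active = B-score of the integrated fluorescence ratio above library mean plus 3 SD, and starting fluorescence ratio within library mean plus 5 SD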;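 also: higher score means more depolarization so channel activation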
TRPC6 inh – mouse TRPC6 channel inhibitors, primary screen, cell-based, HEK293, membrane potential dye; Short transient receptor potential channel 6 (Mus musculus), Q61143; ACh-evoked depolarization; active compounds read low; B-score at 10 µM; 310,000 tested, 1.1% active; AID 2553, 2010;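 active = B-score under library mean minus 3 SD, initial fluorescence not abnormally high, positive integrated signal ratio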;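 also: B-score derived from integrated fluorescence ratio over the kinetic read; more negative B-score means stronger inhibition of depolarization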
TRPC4 PAM – positive allosteric modulators of TRPC4, primary screen, cell-based, mouse TRPC4beta, HEK293 mu-opioid, Fluo-4 calcium. Short transient receptor potential channel 4 (Mus musculus), Q9QUQ5. DAMGO EC20, Fluo-4 Ca2+ flux; active compounds read high. B-score at 10 µM. 310,000 tested, 0.42% active;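 active = B-score of calcium response area above 5 SD of library B-scores, with initial fluorescence ratio within 5 SD of library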
Large screens that a line does not name were inactive. In the library only some 2.5% were active in any assay of this set; here they are far more common.

COc1ccccc1C(CNC(=O)c1cccc(NS(=O)(=O)c2ccc(C)c(F)c2)c1)N(C)C (configuration not stated)	none
Cc1nc2c3cc(Cl)ccc3n(CCN3CCCCC3)c2s1	TRPC4 inh -6
CCOc1ccc(C(=O)Cn2cnc3ccccc3c2=O)cc1	none
N=c1n(Cc2ccc(Cl)cc2)c2ccccc2n1CC(O)COc1ccccc1 (configuration not stated)	TRPC4 agonist 86
COCCNC(=O)C(=O)NCC1OCCCN1S(=O)(=O)c1cccs1 (configuration not stated)	none
O=S(=O)(c1cccs1)N1CCN(c2ccccn2)CC1	Pemphigus Ab inh 80
Fc1ccc(Nc2ncnc3sc4c(c23)CCC4)cc1	TRPC4 PAM 66
O=C(c1cc2cc3ccc(Cl)cc3nc2o1)N1CCN(Cc2ccc3c(c2)OCO3)CC1	Pemphigus Ab inh 59.3 (no result: TRPC4 inh, TRPC4 agonist, TRPC6 activator, TRPC6 inh, TRPC4 PAM)
COc1ccc(C(CNc2ncnc3sccc23)N(C)C)cc1OC (configuration not stated)	TRPC4 agonist 45 (no result: Pemphigus Ab inh)
CCN1CCN(C(=O)c2ccc(CS(=O)Cc3ccc(C)cc3)o2)CC1 (configuration not stated)	Pemphigus Ab inh 74
Cc1ccc(C)c2nc(Cl)c(C3NC(=O)c4ccccc4N3)cc12 (configuration not stated)	TRPC4 PAM 15
COc1cccc(CNC(=O)CCC2CCCN(C(=O)Cc3ccccc3F)C2)c1 (configuration not stated)	none
CCN1CCN(C(=S)Nc2ccsc2C(=O)OC)CC1	TRPC4 agonist 57
Cc1nn(-c2ccccc2)c2c1C(=O)N(Cc1ccccc1)C(=O)C(C)(C)C2	none
O=C(Oc1ccccc1)N1CCCC1	none
Cc1ccc(C(C)(C)C)cc1S(=O)(=O)Nc1nc2ccccc2nc1Cl	TRPC4 inh -6
Cc1nn(C)c(C(=O)Nc2ccc(S(=O)(=O)NC34CC5CC(CC(C5)C3)C4)cc2)c1Br	Pemphigus Ab inh 17
Nc1ccc2nc(-c3cccc(-c4nc5ccc(N)cc5[nH]4)c3)[nH]c2c1	Pemphigus Ab inh 73
CCCc1[nH]nc2c1C(CCc1ccccc1)C(C#N)=C(N)O2 (configuration not stated)	TRPC4 PAM 13
CCOC(=O)C1CCN(C(=O)CCNS(=O)(=O)c2ccc3c(c2)CCN3C(=O)CC)CC1	none
Cc1ccc(OCCn2c(C)nc3ccccc32)cc1	TRPC4 inh -6
O=C(CN1CCN(c2ccc([N+](=O)[O-])cc2)CC1)c1ccccc1	TRPC4 PAM 11
COc1ccc(C2CC(=O)c3cnc(N4CCN(Cc5ccccc5)CC4)nc3C2)cc1 (configuration not stated)	TRPC4 PAM 19
CCN(CCNC(=O)C1CCCN(c2ncnc3c2nc2n3CCCCC2)C1)Cc1ccccc1 (configuration not stated)	TRPC4 PAM 19
C#CC[N+]1(CC#Cc2ccc(C#CC[N+]3(CC#C)CCOCC3)cc2)CCOCC1	none
O=c1c2ccc(F)cc2sn1-c1ccccc1	Pemphigus Ab inh 50 (no result: TRPC4 inh, TRPC4 agonist, TRPC6 activator, TRPC6 inh, TRPC4 PAM)
Cc1cc(C)n(CCCNC(=O)c2ccc3c(c2)NC(=O)CS3)n1	none
NS(=O)(=O)c1cccc(C(=O)OCC(=O)NC2CCCc3ccccc32)c1 (configuration not stated)	none (no result: TRPC4 inh, TRPC4 agonist, TRPC6 activator, TRPC6 inh, TRPC4 PAM)
COc1ccc(Br)cc1CN1CCCC(C(=O)N2CCCCCC2)C1 (configuration not stated)	TRPC4 inh -6
C/C(=N/Nc1ccnc2cc(Cl)ccc12)c1ccc(N)cc1	TRPC4 agonist 63 (no result: Pemphigus Ab inh)
CC1CC(C)CN(S(=O)(=O)c2ccc(C(=O)N(c3ccccn3)C3CCCCC3)cc2)C1 (configuration not stated)	TRPC4 inh -6
COc1ccc(C(CNC(=O)c2cccc(S(=O)(=O)Nc3ccc(F)cc3)c2)N(C)C)cc1 (configuration not stated)	none (no result: TRPC4 inh, TRPC4 agonist, TRPC6 activator, TRPC6 inh, TRPC4 PAM)
CNCc1ccccc1Sc1ccc(OC)cc1	none
COc1ccc(C(C)=O)cc1COC(=O)CSCC(=O)Nc1ccc(C)cc1	none
O=C(CNS(=O)(=O)c1ccc([N+](=O)[O-])cc1)N/N=C\c1ccc(O)cc1	TRPC4 PAM 12
Cc1cccc(OC(C)C(=O)Nc2ccc3c(c2)OCCO3)c1 (configuration not stated)	none (no result: TRPC4 inh, TRPC4 agonist, TRPC6 activator, TRPC6 inh, TRPC4 PAM)
Cc1ccc(N=Cc2cc(Br)cc(Cl)c2O)cc1	none
COc1ccc(C2NC(C(=O)O)Cc3c2[nH]c2ccccc32)cc1CN1CCN(c2ccc(F)cc2)CC1 (configuration not stated)	TRPC4 inh -6
CC(C)C(NC(=O)c1ccc(C(C)(C)C)cc1)C(=O)NCCc1ccccn1 (configuration not stated)	none
CC(C)(C)[C@H]1C=C(C(=O)Nc2ccccc2)O[C@@H](OCc2ccc(CO)cc2)C1	none
CC[C@@H](C(=O)[C@@H](C)[C@@H](O)[C@H](C)CCc1ccc(C)c(O)c1C(=O)O)[C@H]1O[C@](CC)([C@H]2CC[C@](O)(CC)[C@H](C)O2)C[C@@H]1C	TRPC4 agonist 160
Cc1cc(C)c(C)c(OCCN2CCOCC2)c1	TRPC4 PAM 10
O=C(CSc1nc2ccccc2n1CCc1ccccc1)c1ccc(O)c(O)c1	Pemphigus Ab inh 72 (no result: TRPC4 inh, TRPC4 agonist, TRPC6 activator, TRPC6 inh, TRPC4 PAM)
CN(Cc1ccccc1)Cc1nc2c(c(=O)n(C)c(=O)n2C)n1Cc1ccc(F)cc1	none
NC(=O)C1CCN(C(=O)c2cc(-c3ccc(Cl)cc3)nc3ccccc23)CC1	none (no result: TRPC4 inh, TRPC4 agonist, TRPC6 activator, TRPC6 inh, TRPC4 PAM)
COC(=O)c1cccc(Oc2nc3c(c(=O)n(C)c(=O)n3C)n2Cc2ccc(C)cc2)c1	TRPC4 inh -6
CSc1ncccc1C(=O)OCC(=O)c1cccc(Br)c1	none
OCCCC1CCCN(Cc2cn[nH]c2-c2ccc(F)cc2F)C1 (configuration not stated)	none
Cc1ccccc1CN1CCN(c2nc3ccccc3s2)CC1	none
